≈ marks a conversion by molar mass, not a printed value.
How the values were obtained:
Staphylococcus aureus [1] = assay: Antibacterial activity against Staphylococcus aureus ATCC 6538 after 24 hrs by microdilution method; assay type: functional; details: ATCC 6538, 24 h
Procedure, shortened: (§1)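 Broth microdilution in 96-well plates. Bacterial suspensions were adjusted in sterile saline to 1.0 × 10⁵ CFU/ml, prepared daily and kept at 4 °C. Compound was added to LB broth with 1.0 × 10⁴ CFU per well and shaken at 160 rpm for 24 h at […] (so in the source). MIC is the lowest concentration with no visible growth under a binocular microscope. OD655 was also read. Duplicate, repeated three times.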

Bacillus cereus [2] = assay: Antibacterial activity against clinical isolate of Bacillus cereus after 24 hrs by microdilution method; assay type: functional; procedure, shortened: as §1
Micrococcus flavus [3] = assay: Antibacterial activity against Micrococcus flavus ATCC 10240 after 24 hrs by microdilution method; assay type: functional; details: ATCC 10240, 24 h; procedure, shortened: as §1
Listeria monocytogenes [4] = assay: Antibacterial activity against Listeria monocytogenes NCTC 7973 after 24 hrs by microdilution method; assay type: functional; details: NCTC 7973, 24 h; procedure, shortened: as §1
Pseudomonas aeruginosa [5] = assay: Antibacterial activity against Pseudomonas aeruginosa ATCC 27853 after 24 hrs by microdilution method; assay type: functional; details: ATCC 27853, 24 h; procedure, shortened: as §1
Salmonella typhimurium [6] = assay: Antibacterial activity against Salmonella Typhimurium ATCC 13311 after 24 hrs by microdilution method; assay type: functional, Salmonella enterica subsp. enterica serovar Typhimurium; details: Salmonella enterica, ATCC 13311, 24 h; procedure, shortened: as §1
Escherichia coli [7] = assay: Antibacterial activity against Escherichia coli ATCC 35210 after 24 hrs by microdilution method; assay type: functional; details: ATCC 35210, 24 h; procedure, shortened: as §1
Enterococcus faecalis [8] = assay: Antibacterial activity against Enterococcus faecalis isolated from human after 24 hrs by microdilution method; assay type: functional; procedure, shortened: as §1
Staphylococcus aureus [9] = assay: Antibacterial activity against Staphylococcus aureus ATCC 6538 incubated for 24 hrs followed by serial sub-cultivation for 24 hrs by microdilution method; assay type: functional; details: ATCC 6538, 24 h
Procedure, shortened: (§2)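 MBC: after the 24 h LB broth microdilution (1.0 × 10⁴ CFU per well, 160 rpm), wells were serially sub-cultured into fresh broth plates and incubated a further 24 h. MBC is the lowest concentration with no visible growth, taken as 99.5% killing of the original inoculum. Duplicate, repeated three times.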

Bacillus cereus [10] = assay: Antibacterial activity against clinical isolate of Bacillus cereus incubated for 24 hrs followed by serial sub-cultivation for 24 hrs by microdilution; assay type: functional; procedure, shortened: as §2
Micrococcus flavus [11] = assay: Antibacterial activity against Micrococcus flavus ATCC 10240 incubated for 24 hrs followed by serial sub-cultivation for 24 hrs by microdilution; assay type: functional; details: ATCC 10240, 24 h; procedure, shortened: as §2
Listeria monocytogenes [12] = assay: Antibacterial activity against Listeria monocytogenes NCTC 7973 incubated for 24 hrs followed by serial sub-cultivation for 24 hrs by microdilution; assay type: functional; details: NCTC 7973, 24 h; procedure, shortened: as §2
Pseudomonas aeruginosa [13] = assay: Antibacterial activity against Pseudomonas aeruginosa ATCC 27853 incubated for 24 hrs followed by serial sub-cultivation for 24 hrs by microdilution; assay type: functional; details: ATCC 27853, 24 h; procedure, shortened: as §2
Salmonella typhimurium [14] = assay: Antibacterial activity against Salmonella Typhimurium ATCC 13311 incubated for 24 hrs followed by serial sub-cultivation for 24 hrs by microdilution; assay type: functional, Salmonella enterica subsp. enterica serovar Typhimurium; details: Salmonella enterica, ATCC 13311, 24 h; procedure, shortened: as §2
Escherichia coli [15] = assay: Antibacterial activity against Escherichia coli ATCC 35210 incubated for 24 hrs followed by serial sub-cultivation for 24 hrs by microdilution; assay type: functional; details: ATCC 35210, 24 h; procedure, shortened: as §2
Enterococcus faecalis [16] = assay: Antibacterial activity against Enterococcus faecalis isolated from human incubated for 24 hrs followed by serial sub-cultivation for 24 hrs by microdilution; assay type: functional; procedure, shortened: as §2
Aspergillus ochraceus [17] = assay: Antifungal activity against Aspergillus ochraceus ATCC 12066 after 72 hrs by serial dilution technique; assay type: functional; details: ATCC 12066, 72 h
Procedure, shortened: (§3)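 Modified microdilution in 96-well plates. Fungi were kept on malt agar at 4 °C. Spores were washed off in sterile 0.85% saline with 0.1% Tween 80. Compounds were dissolved at 1 mg/ml in 5% DMSO with 0.1% Tween 80 and added to malt broth with inoculum. Plates were shaken at 160 rpm for 72 h at 28 °C. Duplicate, repeated three times.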

Aspergillus niger [18] = assay: Antifungal activity against Aspergillus niger ATCC 6275 after 72 hrs by serial dilution technique; assay type: functional; details: ATCC 6275, 72 h; procedure, shortened: as §3
Aspergillus flavus [19] = assay: Antifungal activity against Aspergillus flavus ATCC 9643 after 72 hrs by serial dilution technique; assay type: functional; details: ATCC 9643, 72 h; procedure, shortened: as §3
Talaromyces funiculosus [20] = assay: Antifungal activity against Penicillium funiculosum ATCC 36839 after 72 hrs by serial dilution technique; assay type: functional; details: ATCC 36839, 72 h; procedure, shortened: as §3
Penicillium ochrochloron [21] = assay: Antifungal activity against Penicillium ochrochloron ATCC 9112 after 72 hrs by serial dilution technique; assay type: functional; details: ATCC 9112, 72 h; procedure, shortened: as §3
Trichoderma viride [22] = assay: Antifungal activity against Trichoderma viride IAM 5061 after 72 hrs by serial dilution technique; assay type: functional; details: IAM 5061, 72 h; procedure, shortened: as §3
Candida albicans [23] = assay: Antifungal activity against Candida albicans isolated from human after 72 hrs by serial dilution technique; assay type: functional; procedure, shortened: as §3
Aspergillus ochraceus [24] = assay: Antifungal activity against Aspergillus ochraceus ATCC 12066 incubated for 72 hrs followed by serial sub-cultivation for 72 hrs by serial dilution technique; assay type: functional; details: ATCC 12066, 72 h
Procedure, shortened: (§4)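 MFC: material from 72 h malt broth microdilution wells was serially sub-cultured into fresh broth plates and incubated a further 72 h at 28 °C. Fungicidal concentration is taken from growth after sub-culture. Duplicate, repeated three times.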

Aspergillus fumigatus [25] = assay: Antifungal activity against Aspergillus fumigatus isolated from human incubated for 72 hrs followed by serial sub-cultivation for 72 hrs by serial dilution technique; assay type: functional; procedure, shortened: as §4
Aspergillus niger [26] = assay: Antifungal activity against Aspergillus niger ATCC 6275 incubated for 72 hrs followed by serial sub-cultivation for 72 hrs by serial dilution technique; assay type: functional; details: ATCC 6275, 72 h; procedure, shortened: as §4
Aspergillus flavus [27] = assay: Antifungal activity against Aspergillus flavus ATCC 9643 incubated for 72 hrs followed by serial sub-cultivation for 72 hrs by serial dilution technique; assay type: functional; details: ATCC 9643, 72 h; procedure, shortened: as §4
Talaromyces funiculosus [28] = assay: Antifungal activity against Penicillium funiculosum ATCC 36839 incubated for 72 hrs followed by serial sub-cultivation for 72 hrs by serial dilution technique; assay type: functional; details: ATCC 36839, 72 h; procedure, shortened: as §4
Penicillium ochrochloron [29] = assay: Antifungal activity against Penicillium ochrochloron ATCC 9112 incubated for 72 hrs followed by serial sub-cultivation for 72 hrs by serial dilution technique; assay type: functional; details: ATCC 9112, 72 h; procedure, shortened: as §4
Trichoderma viride [30] = assay: Antifungal activity against Trichoderma viride IAM 5061 incubated for 72 hrs followed by serial sub-cultivation for 72 hrs by serial dilution technique; assay type: functional; details: IAM 5061, 72 h; procedure, shortened: as §4
Candida albicans [31] = assay: Antifungal activity against Candida albicans isolated from human incubated for 72 hrs followed by serial sub-cultivation for 72 hrs by serial dilution technique; assay type: functional; procedure, shortened: as §4
Pseudomonas aeruginosa [32] = assay: Ratio of ampicillin MIC to compound MIC for Pseudomonas aeruginosa ATCC 27853; assay type: functional
Aspergillus ochraceus [33] = assay: Ratio of bifonazole to compound for Aspergillus ochraceus ATCC 12066; assay type: functional
Aspergillus niger [34] = assay: Ratio of bifonazole to compound for Aspergillus niger ATCC 6275; assay type: functional
Talaromyces funiculosus [35] = assay: Ratio of bifonazole to compound for Penicillium funiculosum ATCC 36839; assay type: functional
Penicillium ochrochloron [36] = assay: Ratio of bifonazole to compound for Penicillium ochrochloron ATCC 9112; assay type: functional
Trichoderma viride [37] = assay: Ratio of bifonazole to compound for Trichoderma viride IAM 5061; assay type: functional
Candida albicans [38] = assay: Ratio of bifonazole to compound for Candida albicans isolated from human; assay type: functional
Aspergillus ochraceus [39] = assay: Ratio of ketoconazole to compound for Aspergillus ochraceus ATCC 12066; assay type: functional
Aspergillus fumigatus [40] = assay: Ratio of ketoconazole to compound for Aspergillus fumigatus isolated from human; assay type: functional
Penicillium ochrochloron [41] = assay: Ratio of ketoconazole to compound for Penicillium ochrochloron ATCC 9112; assay type: functional
Candida albicans [42] = assay: Ratio of ketoconazole to compound for Candida albicans isolated from human; assay type: functional
Aspergillus ochraceus [43] = assay: Antifungal activity against Aspergillus ochraceus after 72 hrs by serial dilution technique

- MIC (Staphylococcus aureus [1]): 68.9 µM (≈ 20 µg/mL)
- MIC (Bacillus cereus [2]): 86.2 µM (≈ 25 µg/mL)
- MIC (Micrococcus flavus [3]): 51.7 µM (≈ 15 µg/mL)
- MIC (Listeria monocytogenes [4]): 86.2 µM (≈ 25 µg/mL)
- MIC (Pseudomonas aeruginosa [5]): 68.9 µM (≈ 20 µg/mL)
- MIC (Salmonella typhimurium [6]): 51.7 µM (≈ 15 µg/mL)
- MIC (Escherichia coli [7]): 51.7 µM (≈ 15 µg/mL)
- MIC (Enterococcus faecalis [8]): 51.7 µM (≈ 15 µg/mL)
- MIC (Aspergillus ochraceus [17]): 68.9 µM (≈ 20 µg/mL)
- MIC (Aspergillus niger [18]): 34.5 µM (≈ 10 µg/mL)
- MIC (Aspergillus flavus [19]): 68.9 µM (≈ 20 µg/mL)
- MIC (Talaromyces funiculosus [20]): 34.5 µM (≈ 10 µg/mL)
- MIC (Penicillium ochrochloron [21]): 68.9 µM (≈ 20 µg/mL)
- MIC (Trichoderma viride [22]): 34.5 µM (≈ 10 µg/mL)
- MIC (Candida albicans [23]): 34.5 µM (≈ 10 µg/mL)
- MIC (Aspergillus ochraceus [43]): 51.7 µM (≈ 15 µg/mL)
Structure (SMILES): CCNc1nc(C)c(C(=O)/C=C/c2ccc(F)cc2)s1
- MBC (Staphylococcus aureus [9]): 68.9 µM (≈ 20 µg/mL)
- MBC (Bacillus cereus [10]): 86.2 µM (≈ 25 µg/mL)
- MBC (Micrococcus flavus [11]): 68.9 µM (≈ 20 µg/mL)
- MBC (Listeria monocytogenes [12]): 103 µM (≈ 30 µg/mL)
- MBC (Pseudomonas aeruginosa [13]): 68.9 µM (≈ 20 µg/mL)
- MBC (Salmonella typhimurium [14]): 51.7 µM (≈ 15 µg/mL)
- MBC (Escherichia coli [15]): 68.9 µM (≈ 20 µg/mL)
- MBC (Enterococcus faecalis [16]): 68.9 µM (≈ 20 µg/mL)
- MFC (Aspergillus ochraceus [24]): 86.2 µM (≈ 25 µg/mL)
- MFC (Aspergillus fumigatus [25]): 68.9 µM (≈ 20 µg/mL)
- MFC (Aspergillus niger [26]): 51.7 µM (≈ 15 µg/mL)
- MFC (Aspergillus flavus [27]): 86.2 µM (≈ 25 µg/mL)
- MFC (Talaromyces funiculosus [28]): 68.9 µM (≈ 20 µg/mL)
- MFC (Penicillium ochrochloron [29]): 86.2 µM (≈ 25 µg/mL)
- MFC (Trichoderma viride [30]): 68.9 µM (≈ 20 µg/mL)
- MFC (Candida albicans [31]): 68.9 µM (≈ 20 µg/mL)
- Ratio (Pseudomonas aeruginosa [32]): 10
- Ratio (Aspergillus ochraceus [33]): 10
- Ratio (Aspergillus niger [34]): 10
- Ratio (Talaromyces funiculosus [35]): 10
- Ratio (Penicillium ochrochloron [36]): 10
- Ratio (Trichoderma viride [37]): 10
- Ratio (Candida albicans [38]): 10
- Ratio (Aspergillus ochraceus [39]): 10
- Ratio (Aspergillus fumigatus [40]): 10
- Ratio (Penicillium ochrochloron [41]): 10
- Ratio (Candida albicans [42]): 10
